Test results as given in ChEMBL document CHEMBL4689842, “EUbOPEN Chemogenomics Library wave 1” (2021).
Where “and” joins values, the source holds several entries; their conditions need not be identical. Equal values may be shown once.

System: Fibroblast
Assay: Multiplex assay against human fibroblast
Assay type: toxicity, cell-based
Procedure, shortened: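 Hoechst33342, BioTracker Green Microtubule Cytoskeleton Dye, MitoTracker Red and Annexin V Alexa Fluor 680 were added to live cells at seeding, and imaging on a CQ1 microscope at 37°C and 5% CO2 followed compound addition. Gating by CellPathfinder machine learning separated cells into Hoechst high-intensity objects or normal cells, then normal cells into healthy, pyknosed or fragmented nuclei, then pyknosed cells into mitotic or apoptotic. Per cents of healthy-nucleus cells are reported for the tubulin, mitochondrial-mass and membrane-permeability phenotypes.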

[1] = 12 h, 1 µM, compound concentration 1 uM, replicate 1
[2] = 12 h, 1 µM, compound concentration 1 uM, replicate 2
[3] = 12 h, 10 µM, compound concentration 10 uM, replicate 1
[4] = 12 h, 10 µM, compound concentration 10 uM, replicate 2
[5] = 24 h, 1 µM, compound concentration 1 uM, replicate 1
[6] = 24 h, 1 µM, compound concentration 1 uM, replicate 2
[7] = 24 h, 10 µM, compound concentration 10 uM, replicate 1
[8] = 24 h, 10 µM, compound concentration 10 uM, replicate 2
[9] = 48 h, 10 µM, compound concentration 10 uM, replicate 1
[10] = 48 h, 10 µM, compound concentration 10 uM, replicate 2
[11] = 48 h, 1 µM, compound concentration 1 uM, replicate 1
[12] = 48 h, 1 µM, compound concentration 1 uM, replicate 2

## CCOC(=O)Nc1cc(-c2ccc(C)c(NS(C)(=O)=O)c2)nn2c(C)nnc12
[1]
  Population Apoptotic (%): 75%
  Population Fragmented Nuclei (%): 30%
  Population Healthy Nuclei (%): 44%
  Population Hoechst High Intensity Objects (%): 9%
  Population Membrane Permeable-Phenotype (%): 9%
  Population Mitochondria Different-Phenotype (%): 9%
  Population Mitotic Cells (%): 24%
  Population Normal (%): 90%
  Population Pyknosed Nuclei (%): 24%
  Population Tubulin-Different-Phenotype (%): 10%
  Total Cell Count: 184
[2]
  Population Apoptotic (%): 60%
  Population Fragmented Nuclei (%): 55%
  Population Healthy Nuclei (%): 34%
  Population Hoechst High Intensity Objects (%): 35%
  Population Membrane Permeable-Phenotype (%): 16%
  Population Mitochondria Different-Phenotype (%): 16%
  Population Mitotic Cells (%): 40%
  Population Normal (%): 64%
  Population Pyknosed Nuclei (%): 9%
  Population Tubulin-Different-Phenotype (%): 11%
  Total Cell Count: 81
[3]
  Population Apoptotic (%): 70% and 66%
  Population Fragmented Nuclei (%): 30% and 28%
  Population Healthy Nuclei (%): 45% and 56%
  Population Hoechst High Intensity Objects (%): 15% and 13%
  Population Mitochondria Different-Phenotype (%): 9% and 14%
  Population Mitotic Cells (%): 29% and 33%
  Population Normal (%): 84% and 86%
  Population Pyknosed Nuclei (%): 23% and 15%
  Total Cell Count: 84 and 231
[4]
  Population Apoptotic (%): 50% and 40%
  Population Healthy Nuclei (%): 86%
  Population Membrane Permeable-Phenotype (%): 9% and 0%
  Population Mitotic Cells (%): 50% and 60%
  Population Normal (%): 77% and 97%
  Population Pyknosed Nuclei (%): 2% and 5%
  Total Cell Count: 88 and 101
[5]
  Population Apoptotic (%): 61%
  Population Fragmented Nuclei (%): 31%
  Population Healthy Nuclei (%): 55%
  Population Hoechst High Intensity Objects (%): 12%
  Population Membrane Permeable-Phenotype (%): 12%
  Population Mitochondria Different-Phenotype (%): 2%
  Population Mitotic Cells (%): 38%
  Population Normal (%): 87%
  Population Pyknosed Nuclei (%): 12%
  Population Tubulin-Different-Phenotype (%): 2%
  Total Cell Count: 186
[6]
  Population Apoptotic (%): 50%
  Population Fragmented Nuclei (%): 48%
  Population Healthy Nuclei (%): 42%
  Population Hoechst High Intensity Objects (%): 31%
  Population Membrane Permeable-Phenotype (%): 26%
  Population Mitochondria Different-Phenotype (%): 5%
  Population Mitotic Cells (%): 50%
  Population Normal (%): 68%
  Population Pyknosed Nuclei (%): 8%
  Population Tubulin-Different-Phenotype (%): 15%
  Total Cell Count: 66
[7]
  Population Apoptotic (%): 60% and 56%
  Population Fragmented Nuclei (%): 22% and 18%
  Population Healthy Nuclei (%): 47% and 66%
  Population Hoechst High Intensity Objects (%): 6% and 12%
  Population Membrane Permeable-Phenotype (%): 22% and 8%
  Population Mitochondria Different-Phenotype (%): 6% and 4%
  Population Mitotic Cells (%): 39% and 43%
  Population Normal (%): 94% and 88%
  Population Pyknosed Nuclei (%): 29% and 15%
  Total Cell Count: 100 and 225
[8]
  Population Healthy Nuclei (%): 46% and 90%
  Population Membrane Permeable-Phenotype (%): 3% and 0%
  Population Mitochondria Different-Phenotype (%): 10% and 16%
  Population Mitotic Cells (%): 100% and 71%
  Population Normal (%): 71% and 97%
  Total Cell Count: 88 and 137
[9]
  Population Apoptotic (%): 54%
  Population Fragmented Nuclei (%): 30%
  Population Healthy Nuclei (%): 56%
  Population Hoechst High Intensity Objects (%): 16%
  Population Membrane Permeable-Phenotype (%): 16%
  Population Mitochondria Different-Phenotype (%): 0%
  Population Mitotic Cells (%): 45%
  Population Normal (%): 83%
  Population Pyknosed Nuclei (%): 12%
  Population Tubulin-Different-Phenotype (%): 8%
  Total Cell Count: 105
[10]
  Population Apoptotic (%): 100%
  Population Fragmented Nuclei (%): 18%
  Population Healthy Nuclei (%): 80%
  Population Hoechst High Intensity Objects (%): 10%
  Population Membrane Permeable-Phenotype (%): 2%
  Population Mitochondria Different-Phenotype (%): 1%
  Population Mitotic Cells (%): 0%
  Population Normal (%): 89%
  Population Pyknosed Nuclei (%): 0%
  Population Tubulin-Different-Phenotype (%): 1%
  Total Cell Count: 114

## CC1=C(C(=O)Nc2cc3cn[nH]c3cc2F)C(c2ccc(C(F)(F)F)cc2)CC(=O)N1 (stereo unspecified)
[1]
  Population Apoptotic (%): 78%
  Population Fragmented Nuclei (%): 29%
  Population Healthy Nuclei (%): 41%
  Population Hoechst High Intensity Objects (%): 12%
  Population Membrane Permeable-Phenotype (%): 20%
  Population Mitochondria Different-Phenotype (%): 6%
  Population Mitotic Cells (%): 21%
  Population Normal (%): 87%
  Population Pyknosed Nuclei (%): 29%
  Population Tubulin-Different-Phenotype (%): 31%
  Total Cell Count: 124
[2]
  Population Apoptotic (%): 50%
  Population Fragmented Nuclei (%): 2%
  Population Healthy Nuclei (%): 93%
  Population Hoechst High Intensity Objects (%): 10%
  Population Membrane Permeable-Phenotype (%): 4%
  Population Mitochondria Different-Phenotype (%): 9%
  Population Mitotic Cells (%): 50%
  Population Normal (%): 89%
  Population Pyknosed Nuclei (%): 4%
  Population Tubulin-Different-Phenotype (%): 14%
  Total Cell Count: 76
[3]
  Population Apoptotic (%): 55%
  Population Fragmented Nuclei (%): 25%
  Population Healthy Nuclei (%): 46%
  Population Hoechst High Intensity Objects (%): 9%
  Population Membrane Permeable-Phenotype (%): 24%
  Population Mitochondria Different-Phenotype (%): 11%
  Population Mitotic Cells (%): 44%
  Population Normal (%): 90%
  Population Pyknosed Nuclei (%): 27%
  Population Tubulin-Different-Phenotype (%): 50%
  Total Cell Count: 144
[4]
  Population Apoptotic (%): 50%
  Population Fragmented Nuclei (%): 21%
  Population Healthy Nuclei (%): 70%
  Population Membrane Permeable-Phenotype (%): 5%
  Population Mitochondria Different-Phenotype (%): 12%
  Population Mitotic Cells (%): 50%
  Population Pyknosed Nuclei (%): 7%
  Population Tubulin-Different-Phenotype (%): 25%
  Total Cell Count: 97
[5]
  Population Apoptotic (%): 54%
  Population Fragmented Nuclei (%): 20%
  Population Healthy Nuclei (%): 56%
  Population Hoechst High Intensity Objects (%): 18%
  Population Membrane Permeable-Phenotype (%): 35%
  Population Mitochondria Different-Phenotype (%): 1%
  Population Mitotic Cells (%): 45%
  Population Normal (%): 81%
  Population Pyknosed Nuclei (%): 23%
  Population Tubulin-Different-Phenotype (%): 25%
  Total Cell Count: 127
[6]
  Population Apoptotic (%): 42%
  Population Fragmented Nuclei (%): 7%
  Population Healthy Nuclei (%): 86%
  Population Hoechst High Intensity Objects (%): 4%
  Population Membrane Permeable-Phenotype (%): 10%
  Population Mitochondria Different-Phenotype (%): 13%
  Population Mitotic Cells (%): 57%
  Population Normal (%): 95%
  Population Pyknosed Nuclei (%): 6%
  Population Tubulin-Different-Phenotype (%): 16%
  Total Cell Count: 93
[7]
  Population Apoptotic (%): 40%
  Population Fragmented Nuclei (%): 25%
  Population Healthy Nuclei (%): 54%
  Population Hoechst High Intensity Objects (%): 9%
  Population Membrane Permeable-Phenotype (%): 22%
  Population Mitochondria Different-Phenotype (%): 8%
  Population Mitotic Cells (%): 59%
  Population Normal (%): 90%
  Population Pyknosed Nuclei (%): 19%
  Population Tubulin-Different-Phenotype (%): 40%
  Total Cell Count: 125
[8]
  Population Apoptotic (%): 75%
  Population Fragmented Nuclei (%): 23%
  Population Healthy Nuclei (%): 68%
  Population Hoechst High Intensity Objects (%): 6%
  Population Membrane Permeable-Phenotype (%): 4%
  Population Mitochondria Different-Phenotype (%): 14%
  Population Mitotic Cells (%): 25%
  Population Normal (%): 93%
  Population Pyknosed Nuclei (%): 8%
  Population Tubulin-Different-Phenotype (%): 29%
  Total Cell Count: 119
[11]
  Population Apoptotic (%): 66%
  Population Fragmented Nuclei (%): 33%
  Population Healthy Nuclei (%): 48%
  Population Hoechst High Intensity Objects (%): 11%
  Population Membrane Permeable-Phenotype (%): 19%
  Population Mitochondria Different-Phenotype (%): 5%
  Population Mitotic Cells (%): 33%
  Population Normal (%): 88%
  Population Pyknosed Nuclei (%): 18%
  Population Tubulin-Different-Phenotype (%): 14%
  Total Cell Count: 131
[12]
  Population Apoptotic (%): 33%
  Population Fragmented Nuclei (%): 31%
  Population Healthy Nuclei (%): 65%
  Population Hoechst High Intensity Objects (%): 22%
  Population Membrane Permeable-Phenotype (%): 6%
  Population Mitochondria Different-Phenotype (%): 0%
  Population Mitotic Cells (%): 66%
  Population Normal (%): 77%
  Population Pyknosed Nuclei (%): 3%
  Population Tubulin-Different-Phenotype (%): 23%
  Total Cell Count: 127
[9]
  Population Apoptotic (%): 46%
  Population Fragmented Nuclei (%): 33%
  Population Healthy Nuclei (%): 54%
  Population Hoechst High Intensity Objects (%): 11%
  Population Membrane Permeable-Phenotype (%): 26%
  Population Mitochondria Different-Phenotype (%): 4%
  Population Mitotic Cells (%): 53%
  Population Normal (%): 88%
  Population Pyknosed Nuclei (%): 11%
  Population Tubulin-Different-Phenotype (%): 23%
  Total Cell Count: 130
[10]
  Population Apoptotic (%): 62%
  Population Fragmented Nuclei (%): 26%
  Population Healthy Nuclei (%): 65%
  Population Membrane Permeable-Phenotype (%): 7%
  Population Mitochondria Different-Phenotype (%): 1%
  Population Mitotic Cells (%): 37%
  Population Pyknosed Nuclei (%): 8%
  Population Tubulin-Different-Phenotype (%): 22%
  Total Cell Count: 109

## CN1CCN(Cc2cc(NC(=O)c3ccc4c(c3)CN(c3ccccc3)CC4)cc(C(F)(F)F)c2)CC1
[1]
  Population Apoptotic (%): 72% and 64%
  Population Fragmented Nuclei (%): 42% and 27%
  Population Healthy Nuclei (%): 43% and 53%
  Population Hoechst High Intensity Objects (%): 27% and 18%
  Population Membrane Permeable-Phenotype (%): 4% and 12%
  Population Mitochondria Different-Phenotype (%): 6% and 7%
  Population Mitotic Cells (%): 27% and 35%
  Population Normal (%): 72% and 81%
  Population Pyknosed Nuclei (%): 14% and 19%
  Population Tubulin-Different-Phenotype (%): 30% and 14%
  Total Cell Count: 315 and 180
[2]
  Population Apoptotic (%): 75% and 40%
  Population Fragmented Nuclei (%): 55% and 53%
  Population Healthy Nuclei (%): 37% and 39%
  Population Hoechst High Intensity Objects (%): 36% and 35%
  Population Mitochondria Different-Phenotype (%): 13% and 31%
  Population Mitotic Cells (%): 25% and 60%
  Population Normal (%): 63% and 64%
  Population Pyknosed Nuclei (%): 6%
  Total Cell Count: 92 and 114
[5]
  Population Apoptotic (%): 74% and 57%
  Population Fragmented Nuclei (%): 33% and 27%
  Population Healthy Nuclei (%): 52% and 58%
  Population Hoechst High Intensity Objects (%): 41% and 15%
  Population Membrane Permeable-Phenotype (%): 6% and 4%
  Population Mitochondria Different-Phenotype (%): 25% and 10%
  Population Mitotic Cells (%): 25% and 42%
  Population Normal (%): 58% and 84%
  Population Pyknosed Nuclei (%): 14% and 13%
  Total Cell Count: 365 and 178
[6]
  Population Apoptotic (%): 100% and 40%
  Population Fragmented Nuclei (%): 57% and 61%
  Population Healthy Nuclei (%): 33% and 32%
  Population Hoechst High Intensity Objects (%): 39% and 37%
  Population Membrane Permeable-Phenotype (%): 21% and 12%
  Population Mitochondria Different-Phenotype (%): 15% and 16%
  Population Normal (%): 60% and 62%
  Population Pyknosed Nuclei (%): 8% and 6%
  Population Tubulin-Different-Phenotype (%): 21% and 48%
  Total Cell Count: 93 and 124
